Test results reported in ChEMBL document CHEMBL1127320, “Dual-action cephalosporins incorporating a 3'-tertiary-amine-linked quinolone” (J Med Chem, 1994).
In brackets after ≈: the same amount, converted by molar mass.

Tests used:
[1] = Half life was measured as degradation by HPLC analysis.; type: ADME
[2] = tested on: Citrobacter freundii; assay: In vitro minimum inhibitory concentration was measured against Citrobacter freundii BS-16 (beta lactamase producer) strain.; type: functional
Procedure, shortened: (§1)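 MICs were determined by agar dilution with 2-fold dilutions giving final 128–0.0156 µg/mL, extended to 0.000977 µg/mL where needed. Streptococci were tested on brain heart infusion agar plus 20 units/mL catalase, Proteus on Mueller-Hinton with 3% agar, and others on Mueller-Hinton agar. Inocula were 100-fold-diluted overnight cultures, about 3 × 10^4 CFU/spot, read after overnight incubation at 36 °C.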

[3] = tested on: Enterococcus faecalis; assay: In vitro minimum inhibitory concentration was measured against Enterococcus faecalis ATCC 29212 strain.; type: functional
Procedure, shortened: (§2)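 Streptococci were tested on brain heart infusion agar plus 20 units/mL catalase, Proteus on Mueller-Hinton with 3% agar, and others on Mueller-Hinton agar. Inocula were 100-fold-diluted overnight cultures, about 3 × 10^4 CFU/spot, read after overnight incubation at 36 °C.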

[4] = tested on: Enterobacter cloacae; assay: In vitro minimum inhibitory concentration was measured against Enterobacter cloacae p99 (beta lactamase producer) strain.; type: functional
[5] = molecular target: T1, Penicillin-binding protein 1A (Escherichia coli K-12) (UniProt P02918); assay: Affinity for penicillin binding protein 1a of Escherichia coli UB1005 (DC0) was evaluated.; design: unit not given here
T1 sequence (whole entry): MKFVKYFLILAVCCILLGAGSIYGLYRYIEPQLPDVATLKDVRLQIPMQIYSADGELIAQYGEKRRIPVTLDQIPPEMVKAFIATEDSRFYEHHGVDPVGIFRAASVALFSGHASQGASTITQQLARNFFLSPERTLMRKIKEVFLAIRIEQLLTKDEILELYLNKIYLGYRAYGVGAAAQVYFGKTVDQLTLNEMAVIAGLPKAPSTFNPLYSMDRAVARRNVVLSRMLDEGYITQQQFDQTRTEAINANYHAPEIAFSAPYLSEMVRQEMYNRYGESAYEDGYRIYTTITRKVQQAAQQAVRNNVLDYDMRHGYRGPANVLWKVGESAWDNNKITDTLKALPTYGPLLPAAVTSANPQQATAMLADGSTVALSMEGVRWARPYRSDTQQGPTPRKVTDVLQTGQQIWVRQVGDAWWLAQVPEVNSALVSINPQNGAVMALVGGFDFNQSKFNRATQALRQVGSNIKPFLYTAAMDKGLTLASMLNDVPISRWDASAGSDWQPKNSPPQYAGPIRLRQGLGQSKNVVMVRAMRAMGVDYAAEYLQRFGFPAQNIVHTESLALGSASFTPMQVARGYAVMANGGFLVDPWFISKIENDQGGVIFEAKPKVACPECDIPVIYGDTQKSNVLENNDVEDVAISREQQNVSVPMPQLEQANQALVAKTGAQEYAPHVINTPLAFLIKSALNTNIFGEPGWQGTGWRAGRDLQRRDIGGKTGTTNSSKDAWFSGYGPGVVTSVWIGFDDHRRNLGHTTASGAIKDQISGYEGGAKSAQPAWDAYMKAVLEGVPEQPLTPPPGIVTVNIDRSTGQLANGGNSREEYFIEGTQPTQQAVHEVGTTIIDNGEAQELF
Procedure, shortened: (§3)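 Solubilised membranes from sonicated E. coli UB1005 served as the binding-protein source. Binding was read as inhibition of [14C]penicillin G binding.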

[6] = molecular target: T2, Penicillin-binding protein 1B (Escherichia coli K-12) (UniProt P02919); assay: Affinity for penicillin binding protein 1b of Escherichia coli UB1005 (DC0) was evaluated.; design: unit not given here; procedure, shortened: as §3
T2 sequence (whole entry): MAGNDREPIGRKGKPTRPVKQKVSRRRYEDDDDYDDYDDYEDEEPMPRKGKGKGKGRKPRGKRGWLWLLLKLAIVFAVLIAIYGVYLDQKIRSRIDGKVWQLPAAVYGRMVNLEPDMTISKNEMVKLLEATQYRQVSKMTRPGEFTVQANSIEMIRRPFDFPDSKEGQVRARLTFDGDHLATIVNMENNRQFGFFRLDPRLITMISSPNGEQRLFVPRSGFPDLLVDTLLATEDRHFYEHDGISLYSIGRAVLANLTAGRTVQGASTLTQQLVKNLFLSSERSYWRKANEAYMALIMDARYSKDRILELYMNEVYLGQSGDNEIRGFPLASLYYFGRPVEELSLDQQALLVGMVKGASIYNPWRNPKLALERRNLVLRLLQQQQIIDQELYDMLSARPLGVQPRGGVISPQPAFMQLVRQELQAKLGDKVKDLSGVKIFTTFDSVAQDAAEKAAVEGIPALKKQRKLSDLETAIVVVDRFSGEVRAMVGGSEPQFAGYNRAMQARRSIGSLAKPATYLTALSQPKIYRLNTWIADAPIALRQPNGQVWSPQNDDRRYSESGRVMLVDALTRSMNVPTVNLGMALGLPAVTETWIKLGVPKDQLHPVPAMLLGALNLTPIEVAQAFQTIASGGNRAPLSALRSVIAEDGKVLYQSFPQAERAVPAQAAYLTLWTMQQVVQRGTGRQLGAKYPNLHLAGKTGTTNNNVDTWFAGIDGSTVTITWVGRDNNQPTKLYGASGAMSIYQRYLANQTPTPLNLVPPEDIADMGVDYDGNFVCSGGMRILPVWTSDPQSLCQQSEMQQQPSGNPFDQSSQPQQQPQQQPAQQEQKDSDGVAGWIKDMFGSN

[7] = molecular target: T3, Peptidoglycan D,D-transpeptidase MrdA (Escherichia coli K-12) (UniProt P0AD65); assay: Affinity for penicillin binding protein 2 of Escherichia coli UB1005 (DC0) was evaluated.; design: unit not given here; procedure, shortened: as §3
T3 sequence (whole entry): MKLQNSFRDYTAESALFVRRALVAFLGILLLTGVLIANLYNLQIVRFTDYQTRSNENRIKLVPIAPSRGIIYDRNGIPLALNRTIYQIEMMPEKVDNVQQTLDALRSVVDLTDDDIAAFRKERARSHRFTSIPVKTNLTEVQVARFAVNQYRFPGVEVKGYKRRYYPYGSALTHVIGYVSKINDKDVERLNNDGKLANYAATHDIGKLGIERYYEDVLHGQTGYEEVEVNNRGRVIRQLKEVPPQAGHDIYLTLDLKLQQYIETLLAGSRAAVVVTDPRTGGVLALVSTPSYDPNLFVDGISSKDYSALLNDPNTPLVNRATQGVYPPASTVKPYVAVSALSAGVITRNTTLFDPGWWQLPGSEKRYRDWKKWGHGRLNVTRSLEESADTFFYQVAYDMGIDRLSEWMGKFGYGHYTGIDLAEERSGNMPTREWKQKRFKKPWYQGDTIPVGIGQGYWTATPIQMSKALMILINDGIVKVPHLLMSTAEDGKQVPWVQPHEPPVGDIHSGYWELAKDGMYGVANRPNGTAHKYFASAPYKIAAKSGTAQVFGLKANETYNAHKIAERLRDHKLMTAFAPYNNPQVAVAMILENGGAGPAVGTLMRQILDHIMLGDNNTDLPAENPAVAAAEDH

[8] = tested on: Escherichia coli; assay: Minimum inhibitory concentration for DC2, a permeability mutant; procedure, shortened: as §1
[9] = tested on: Escherichia coli; assay: Minimum inhibitory concentration against E. coli UB1005 (DC0)
[10] = tested on: Penicillin-binding protein 3 (Escherichia coli); assay: Affinity for penicillin binding protein 3 of Escherichia coli UB1005 (DC0) was evaluated.; design: unit not given here
[11] = tested on: Escherichia coli; assay: In vitro minimum inhibitory concentration was measured against Escherichia coli 257 strain.; type: functional; procedure, shortened: as §2
[12] = tested on: Escherichia coli; assay: In vitro minimum inhibitory concentration was measured against Escherichia coli ATCC 25922 strain.; type: functional; procedure, shortened: as §2
[13] = tested on: Escherichia coli; assay: In vitro minimum inhibitory concentration was measured against Escherichia coli TEM-1 (Beta lactamase producer) strain.; type: functional; procedure, shortened: as §2
[14] = tested on: Enterobacter cloacae; assay: In vitro minimum inhibitory concentration was measured against Enterobacter cloacae 5699 strain.; type: functional
[15] = tested on: Klebsiella pneumoniae; assay: In vitro minimum inhibitory concentration was measured against Klebsiella pneumoniae A strain.; type: functional; procedure, shortened: as §2
[16] = tested on: Micrococcus luteus; assay: In vitro minimum inhibitory concentration was measured against Micrococcus luteus ATCC 9341 strain.; type: functional; procedure, shortened: as §2
[17] = tested on: Proteus mirabilis; assay: In vitro minimum inhibitory concentration was measured against Proteus mirabilis 90 strain.; type: functional; procedure, shortened: as §2
[18] = tested on: Pseudomonas aeruginosa; assay: In vitro minimum inhibitory concentration was measured against Pseudomonas aeruginosa 18S/H strain.; type: functional; procedure, shortened: as §2
[19] = tested on: Pseudomonas aeruginosa; assay: In vitro minimum inhibitory concentration was measured against Pseudomonas aeruginosa 8780 strain.; type: functional; procedure, shortened: as §2
[20] = tested on: Proteus vulgaris; assay: In vitro minimum inhibitory concentration was measured against Proteus vulgaris 1028BC (beta lactamase producer) strain.; type: functional; procedure, shortened: as §2
[21] = tested on: Serratia marcescens; assay: In vitro minimum inhibitory concentration was measured against Serratia marcescens 1071(beta lactamase producer) strain.; type: functional; procedure, shortened: as §2
[22] = tested on: Staphylococcus aureus; assay: In vitro minimum inhibitory concentration was measured against Staphylococcus aureus 67-0 (Methicillin resistant) strain.; type: functional
[23] = tested on: Staphylococcus aureus; assay: In vitro minimum inhibitory concentration was measured against Staphylococcus aureus 753 (Methicillin resistant) strain.; type: functional
[24] = tested on: Staphylococcus aureus; assay: In vitro minimum inhibitory concentration was measured against Staphylococcus aureus smith strain.; type: functional
[25] = tested on: Streptococcus pneumoniae; assay: In vitro minimum inhibitory concentration was measured against Streptococcus pneumoniae 6301 strain; type: functional; procedure, shortened: as §2
[26] = tested on: Streptococcus pyogenes; assay: In vitro minimum inhibitory concentration was measured against Streptococcus pyogenes 4 strain.; type: functional; procedure, shortened: as §2

Compound | MIC [2] [µg/mL] | MIC [3] [µg/mL] | MIC [4] [µg/mL] | Binding affinity [5] | Binding affinity [6] | Binding affinity [7] | MIC [8] [µg/mL] | MIC [9] [µg/mL] | Binding affinity [10] | MIC [11] [µg/mL] | MIC [12] [µg/mL] | MIC [13] [µg/mL] | MIC [14] [µg/mL] | MIC [15] [µg/mL] | MIC [16] [µg/mL] | MIC [17] [µg/mL] | MIC [18] [µg/mL] | MIC [19] [µg/mL] | MIC [20] [µg/mL] | MIC [21] [µg/mL] | also measured
O=C(O)C1=C(CN2CCN(c3cc4c(cc3F)c(=O)c(C(=O)O)cn4C3CC3)CC2)CS[C@@H]2[C@H](NC(=O)C(C(=O)O)c3ccccc3)C(=O)N12 (some centres undefined) | 0.063 (≈ 0.0893 µM) | 32 (≈ 45.3 µM) | 0.063 (≈ 0.0893 µM) | > 100 | > 100 | > 100 | 2 (≈ 2.83 µM) | 4 (≈ 5.67 µM) | 100 |  |  |  |  |  |  |  |  |  |  |  | half-life [1]: 228 h
Nc1nc(/C(=N/OCC(=O)O)C(=O)N[C@@H]2C(=O)N3C(C(=O)O)=C(CN4CCN(c5cc6c(cc5F)c(=O)c(C(=O)O)cn6C5CC5)CC4)CS[C@H]23)cs1 | 1 (≈ 1.3 µM) | 16 (≈ 20.8 µM) | 0.25 (≈ 0.324 µM) | > 100 | > 100 | > 100 | 4 (≈ 5.19 µM) | 2 (≈ 2.59 µM) | 2 | 0.25 (≈ 0.324 µM) | 0.5 (≈ 0.649 µM) | 0.5 (≈ 0.649 µM) | 1 (≈ 1.3 µM) | 1 (≈ 1.3 µM) | 1 (≈ 1.3 µM) | 2 (≈ 2.59 µM) | 4 (≈ 5.19 µM) | 8 (≈ 10.4 µM) | 1 (≈ 1.3 µM) | 2 (≈ 2.59 µM) | MIC [22]: 32 µg/mL (≈ 41.5 µM); MIC [23]: 8 µg/mL (≈ 10.4 µM); MIC [24]: 8 µg/mL (≈ 10.4 µM); MIC [25]: 0.25 µg/mL (≈ 0.324 µM); MIC [26]: 0.125 µg/mL (≈ 0.162 µM)
CO/N=C(\C(=O)N[C@@H]1C(=O)N2C(C(=O)O)=C(CN3CCNCC3)CS[C@H]12)c1csc(N)n1 | 128 (≈ 266 µM) | 4 (≈ 8.31 µM) | 128 (≈ 266 µM) | > 100 | 100 | > 100 | 0.25 (≈ 0.519 µM) |  | 100 | 0.25 (≈ 0.519 µM) | 0.25 (≈ 0.519 µM) | 0.5 (≈ 1.04 µM) | 0.5 (≈ 1.04 µM) | 0.125 (≈ 0.26 µM) | 0.25 (≈ 0.519 µM) | 0.5 (≈ 1.04 µM) | > 128 | 64 (≈ 133 µM) | > 128 | 8 (≈ 16.6 µM) | MIC [22]: > 128 µg/mL; MIC [23]: > 128 µg/mL; MIC [24]: 4 µg/mL (≈ 8.31 µM); MIC [25]: 0.063 µg/mL (≈ 0.131 µM); MIC [26]: 0.031 µg/mL (≈ 0.0644 µM)
